What was measured:
Type in all cases: cell-based
HEK293 cells = test: Fluo4 [Ca2+]i assay in parental HEK293 cells; conditions: 300 µM
Method in brief: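 Wild-type HEK293 cells in DMEM (4.5 mg/ml glucose, 10% heat-inactivated FBS, penicillin/streptomycin), plated on polyornithine-treated wells for 14–18 hrs. Loaded with Fluo4-AM (2 µM, 60 min, 37°C) in ECS with 2 mM probenecid, then washed. Test compound was given robotically at 300 µM final. Fluorescence was read on a plate reader at ex 494/em 525 nm, 0.67 Hz, 20–25°C.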

[1] = molecular target: T1, human TRPA1 endogenously expressed in WI-38 fibroblasts (Homo sapiens, UniProt O75762); test: Fluo4 [Ca2+]i assay in WI-38 fibroblasts
[2] = molecular target: T1, human TRPA1 endogenously expressed in WI-38 fibroblasts; test: Whole-cell recordings of WI-38 cells
Method in brief: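 WI-38 cells grown in MEM with 10% heat-inactivated FBS and penicillin/streptomycin at 37°C, 5% CO₂. Cells were detached with 0.05% trypsin plus 0.53 mM EDTA in Ca²⁺/Mg²⁺-free HBSS for 5–10 min, held at 37°C, then settled on polyornithine-coated coverslips for 3–5 min before perfusion. Whole-cell voltage clamp was sampled at 5 kHz, with 100 ms ramps from −100 to +100 mV (holding −60 mV) applied every 0.5 s.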

murine TRPV1 [3] = molecular target: T2, murine TRPV1 (Mus musculus, UniProt Q704Y3); test: Fura2 Ca2+ imaging of HEK293 cells transiently expressing TRPV1
Method in brief: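 Murine TRPV1 (pIRES2EGFP) was transiently expressed in HEK293 cells, which were seeded on polyornithine coverslips one day after transfection. After 16 hrs, cells were loaded with 2 µM Fura2-AM plus 0.05% Pluronic F-127 (60 min, 37°C). Transfected cells were identified by GFP (470 nm). Imaging used 340/380 nm excitation and 510 nm emission at 22°C. Capsaicin and test compound were perfused at final concentration. Maximal Fura2 ratio change reported, n = 3.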

murine TRPV3 = molecular target: T3, murine TRPV3 (Mus musculus, UniProt Q8K424); test: Fluo4 [Ca2+]i assay in stable HEK293 TRPV3 cell line
T3 sequence (Q8K424 1-791): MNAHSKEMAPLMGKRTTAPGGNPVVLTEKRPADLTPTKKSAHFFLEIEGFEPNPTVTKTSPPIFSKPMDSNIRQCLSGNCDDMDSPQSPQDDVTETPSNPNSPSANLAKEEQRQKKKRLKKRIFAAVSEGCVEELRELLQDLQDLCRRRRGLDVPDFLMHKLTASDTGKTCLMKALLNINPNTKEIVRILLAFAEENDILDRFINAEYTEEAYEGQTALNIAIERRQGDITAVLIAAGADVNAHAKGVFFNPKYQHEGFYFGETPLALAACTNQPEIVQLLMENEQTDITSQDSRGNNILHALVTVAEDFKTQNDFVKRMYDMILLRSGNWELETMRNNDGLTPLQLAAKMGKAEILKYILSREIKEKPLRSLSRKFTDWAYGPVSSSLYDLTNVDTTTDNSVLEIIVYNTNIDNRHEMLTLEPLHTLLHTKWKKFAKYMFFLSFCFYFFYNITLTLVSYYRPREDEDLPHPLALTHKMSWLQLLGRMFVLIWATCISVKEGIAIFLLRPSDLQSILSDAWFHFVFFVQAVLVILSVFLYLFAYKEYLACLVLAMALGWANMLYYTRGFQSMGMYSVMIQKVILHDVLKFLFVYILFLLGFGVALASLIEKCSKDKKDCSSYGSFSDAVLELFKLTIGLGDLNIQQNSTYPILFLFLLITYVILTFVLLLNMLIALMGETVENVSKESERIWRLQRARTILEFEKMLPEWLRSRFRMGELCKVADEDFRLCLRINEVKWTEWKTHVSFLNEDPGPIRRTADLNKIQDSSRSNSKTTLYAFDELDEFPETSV
Method in brief: (§1)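 Stable HEK293 lines expressing murine TRPV3 (clonal) or TRPM8 (polyclonal), selected with 400 µg/ml G418. Seeded at ~100,000 cells/well on polyornithine-treated wells and grown 14–18 hrs. Loaded with 2 µM Fluo4-AM plus 0.05% Pluronic F-127 in ECS (pH 7.4) for 60 min at 37°C, with 2 mM probenecid throughout. Test compound and channel agonist added robotically. Fluorescence read at ex 494/em 525 nm, 0.67 Hz, 20–25°C. Maximal fluorescence change reported, n = 3.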

human TRPA1 = human TRPA1 (Homo sapiens, UniProt O75762); test: Fluo4 [Ca2+]i assay in HEK-A1 cells
murine TRPM8 = murine TRPM8 (Mus musculus, UniProt Q8R4D5); test: Fluo4 [Ca2+]i assay in stable HEK293 TRPM8 cell line
Method in brief: as §1

[4] = molecular target: human TRPA1 Cys621Ser, Cys641Ser and Cys665Ser triple mutant (Homo sapiens, UniProt O75762, C621S/C641S/C665S); test: Currents of human TRPA1 triple cysteine mutant; conditions: HH, unpublished results
rat TRPA1 = rat TRPA1 (Rattus norvegicus, UniProt Q6RI86); test: Two-electrode voltage clamp of Xenopus oocytes expressing rat TRPA1; conditions: for response to FFA and AITC together, % of that evoked by FFA alone: 30 µM FFA + 3 µM AITC; for current stimulated by FFA and CA together, % of that evoked by FFA: 30 µM FFA + 3 µM CA; for current with FFA at 14°C, % of that evoked by the same concentration at 22°C / increase of FFA-activated current by raising bath Ca2+ to 10 mM / decrease of FFA-activated current amplitude in BAPTA-injected oocytes: 30 µM FFA; for decrease of FFA-activated current amplitude in BAPTA-injected oocytes / EC50: nominally Ca2+-free bath; for decrease of FFA-activated current amplitude in BAPTA-injected oocytes: BAPTA ~2.5 mM
murine TRPV1 [5] = molecular target: T2, murine TRPV1; test: Two-electrode voltage clamp of Xenopus oocytes expressing murine TRPV1; conditions: 100 µM FFA with 100 µM 2APB
Method in brief: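 Collagenase-defolliculated Xenopus oocytes (>1.5 mm) were injected with 5 ng cRNA and kept 2–5 days at 19°C in ND96. Two-electrode clamp used a nominally Ca²⁺-free bath (pH 7.4), holding −20 mV, a 20 ms step to −100 mV, then a 200 ms ramp to +100 mV each second, at 22°C.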

[6] = high concentrations of FFA (30 to 300 µM)

murine TRPM8, sequence (Q8R4D5 whole entry): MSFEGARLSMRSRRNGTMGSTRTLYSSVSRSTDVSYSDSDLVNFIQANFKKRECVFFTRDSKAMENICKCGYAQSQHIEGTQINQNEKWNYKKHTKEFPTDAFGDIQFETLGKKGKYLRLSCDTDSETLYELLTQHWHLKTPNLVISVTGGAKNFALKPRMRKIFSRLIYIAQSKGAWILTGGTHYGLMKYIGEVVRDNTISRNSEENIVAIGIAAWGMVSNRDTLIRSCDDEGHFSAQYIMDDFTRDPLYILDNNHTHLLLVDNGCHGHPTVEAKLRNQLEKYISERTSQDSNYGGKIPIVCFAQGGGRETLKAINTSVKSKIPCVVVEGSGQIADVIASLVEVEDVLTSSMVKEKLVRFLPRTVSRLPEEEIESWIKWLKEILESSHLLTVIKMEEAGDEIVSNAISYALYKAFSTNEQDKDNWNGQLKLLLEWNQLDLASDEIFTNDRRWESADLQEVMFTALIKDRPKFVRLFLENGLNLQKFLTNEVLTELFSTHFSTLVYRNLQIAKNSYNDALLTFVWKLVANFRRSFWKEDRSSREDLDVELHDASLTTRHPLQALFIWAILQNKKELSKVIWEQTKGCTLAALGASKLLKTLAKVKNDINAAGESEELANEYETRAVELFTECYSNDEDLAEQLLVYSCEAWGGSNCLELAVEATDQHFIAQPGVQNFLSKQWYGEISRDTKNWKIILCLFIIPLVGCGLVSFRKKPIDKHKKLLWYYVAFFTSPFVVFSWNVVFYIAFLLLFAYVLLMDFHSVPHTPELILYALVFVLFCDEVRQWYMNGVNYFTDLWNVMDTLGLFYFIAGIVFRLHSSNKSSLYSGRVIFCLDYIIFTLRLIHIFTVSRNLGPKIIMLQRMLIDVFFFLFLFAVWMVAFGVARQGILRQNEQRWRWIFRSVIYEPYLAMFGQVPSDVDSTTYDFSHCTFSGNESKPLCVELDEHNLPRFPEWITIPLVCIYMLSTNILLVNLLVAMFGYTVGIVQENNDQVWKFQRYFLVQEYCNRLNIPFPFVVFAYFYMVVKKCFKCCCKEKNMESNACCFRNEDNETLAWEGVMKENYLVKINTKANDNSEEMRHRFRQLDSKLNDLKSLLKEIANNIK
T1 sequence (O75762 whole entry): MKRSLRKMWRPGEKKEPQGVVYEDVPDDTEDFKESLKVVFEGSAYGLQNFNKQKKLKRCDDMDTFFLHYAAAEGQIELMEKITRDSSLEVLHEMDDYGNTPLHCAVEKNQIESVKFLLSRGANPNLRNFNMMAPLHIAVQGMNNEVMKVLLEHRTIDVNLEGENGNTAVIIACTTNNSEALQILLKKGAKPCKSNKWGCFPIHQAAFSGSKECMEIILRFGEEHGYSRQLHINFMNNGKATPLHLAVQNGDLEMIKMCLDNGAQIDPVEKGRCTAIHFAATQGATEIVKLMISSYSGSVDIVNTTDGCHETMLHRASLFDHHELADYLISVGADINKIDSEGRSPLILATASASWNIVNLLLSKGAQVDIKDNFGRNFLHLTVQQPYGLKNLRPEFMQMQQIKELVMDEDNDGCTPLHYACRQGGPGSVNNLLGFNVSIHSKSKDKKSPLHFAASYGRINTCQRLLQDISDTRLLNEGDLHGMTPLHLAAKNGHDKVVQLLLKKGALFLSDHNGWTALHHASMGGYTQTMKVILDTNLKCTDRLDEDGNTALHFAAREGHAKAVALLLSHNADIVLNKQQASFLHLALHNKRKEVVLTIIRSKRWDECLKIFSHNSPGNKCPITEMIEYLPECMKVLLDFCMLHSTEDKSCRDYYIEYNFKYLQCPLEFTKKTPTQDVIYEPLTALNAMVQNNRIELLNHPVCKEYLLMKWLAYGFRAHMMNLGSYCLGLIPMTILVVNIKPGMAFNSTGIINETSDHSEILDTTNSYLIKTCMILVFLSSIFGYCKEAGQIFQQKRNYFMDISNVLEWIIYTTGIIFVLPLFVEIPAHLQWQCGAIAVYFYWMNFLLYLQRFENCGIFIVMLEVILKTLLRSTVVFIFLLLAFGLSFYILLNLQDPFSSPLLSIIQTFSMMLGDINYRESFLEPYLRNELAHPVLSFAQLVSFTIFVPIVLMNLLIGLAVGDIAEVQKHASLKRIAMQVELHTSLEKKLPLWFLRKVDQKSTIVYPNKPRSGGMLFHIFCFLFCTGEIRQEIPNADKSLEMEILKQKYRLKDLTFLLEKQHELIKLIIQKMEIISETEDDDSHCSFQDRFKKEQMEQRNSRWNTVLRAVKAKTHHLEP
T2 sequence (Q704Y3 whole entry, the tested form may be a part): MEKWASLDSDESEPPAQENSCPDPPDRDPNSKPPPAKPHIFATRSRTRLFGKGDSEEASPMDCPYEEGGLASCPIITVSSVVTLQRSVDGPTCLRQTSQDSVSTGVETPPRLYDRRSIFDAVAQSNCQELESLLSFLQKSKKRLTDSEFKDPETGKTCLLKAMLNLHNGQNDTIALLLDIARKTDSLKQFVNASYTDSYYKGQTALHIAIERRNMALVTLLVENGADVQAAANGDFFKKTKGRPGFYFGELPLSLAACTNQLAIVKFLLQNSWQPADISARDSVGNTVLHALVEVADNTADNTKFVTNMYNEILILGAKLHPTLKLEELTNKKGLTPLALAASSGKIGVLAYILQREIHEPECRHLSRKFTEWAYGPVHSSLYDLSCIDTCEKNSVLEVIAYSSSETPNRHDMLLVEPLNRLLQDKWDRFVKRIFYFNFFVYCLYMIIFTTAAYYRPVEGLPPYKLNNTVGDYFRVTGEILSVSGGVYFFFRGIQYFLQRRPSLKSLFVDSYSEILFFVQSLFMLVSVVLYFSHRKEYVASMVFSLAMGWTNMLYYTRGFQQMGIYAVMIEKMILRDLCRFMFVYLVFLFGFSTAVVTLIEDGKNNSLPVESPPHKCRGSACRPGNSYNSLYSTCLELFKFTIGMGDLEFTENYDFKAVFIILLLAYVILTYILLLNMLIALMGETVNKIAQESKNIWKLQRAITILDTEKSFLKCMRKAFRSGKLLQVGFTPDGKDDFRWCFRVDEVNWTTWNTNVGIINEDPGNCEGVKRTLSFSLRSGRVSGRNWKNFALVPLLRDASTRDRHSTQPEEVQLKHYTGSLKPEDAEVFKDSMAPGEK
rat TRPA1, sequence (Q6RI86 whole entry): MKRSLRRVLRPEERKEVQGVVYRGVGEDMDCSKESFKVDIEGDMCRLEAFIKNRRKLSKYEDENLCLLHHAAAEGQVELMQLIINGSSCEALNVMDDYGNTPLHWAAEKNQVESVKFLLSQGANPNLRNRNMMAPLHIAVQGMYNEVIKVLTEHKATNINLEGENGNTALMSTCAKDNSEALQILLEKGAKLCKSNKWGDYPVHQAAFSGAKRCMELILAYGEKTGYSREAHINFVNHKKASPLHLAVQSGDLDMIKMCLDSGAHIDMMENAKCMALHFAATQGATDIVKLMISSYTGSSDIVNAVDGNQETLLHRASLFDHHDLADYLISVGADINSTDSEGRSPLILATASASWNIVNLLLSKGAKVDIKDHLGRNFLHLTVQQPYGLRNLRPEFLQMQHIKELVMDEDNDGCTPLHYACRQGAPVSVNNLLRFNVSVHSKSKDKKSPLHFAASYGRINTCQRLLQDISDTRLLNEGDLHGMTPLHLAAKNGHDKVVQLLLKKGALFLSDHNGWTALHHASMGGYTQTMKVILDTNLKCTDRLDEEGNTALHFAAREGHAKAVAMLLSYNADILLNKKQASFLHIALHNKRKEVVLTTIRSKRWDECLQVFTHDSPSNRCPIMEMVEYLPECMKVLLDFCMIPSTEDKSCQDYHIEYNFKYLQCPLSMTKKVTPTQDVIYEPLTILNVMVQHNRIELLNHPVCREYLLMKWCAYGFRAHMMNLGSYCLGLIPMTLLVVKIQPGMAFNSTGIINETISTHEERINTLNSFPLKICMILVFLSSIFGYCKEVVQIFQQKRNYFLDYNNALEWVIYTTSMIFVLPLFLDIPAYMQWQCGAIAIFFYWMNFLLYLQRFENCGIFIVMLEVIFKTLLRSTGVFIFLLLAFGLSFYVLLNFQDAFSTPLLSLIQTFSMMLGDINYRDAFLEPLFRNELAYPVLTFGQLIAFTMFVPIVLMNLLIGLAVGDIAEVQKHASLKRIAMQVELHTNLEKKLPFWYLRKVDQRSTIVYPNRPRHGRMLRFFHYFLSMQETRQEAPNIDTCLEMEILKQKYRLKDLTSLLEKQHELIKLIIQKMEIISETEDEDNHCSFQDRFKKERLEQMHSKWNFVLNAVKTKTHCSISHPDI
human TRPA1, sequence (O75762 whole entry): as the sequence (O75762 whole entry) above
human TRPA1 Cys621Ser, Cys641Ser and Cys665Ser triple mutant, sequence (O75762 whole entry C621S/C641S/C665S): as the sequence (O75762 whole entry) above, with C621S, C641S, C665S counted along it

## O=C(O)c1ccccc1Nc1cccc(C(F)(F)F)c1 [FFA, flufenamic acid]
HEK293 cells
  effect on Fluo4 fluorescence in HEK293 cells: little effect
[1]; 300 µM
  agonist effect on Fluo4 fluorescence ([Ca2+]i) in WI-38 cells: increased the Fluo4 fluorescence
[1]; WI-38 cells
  nH (Hill coefficient): 1.3 ± 0.2
[2]; +100 mV
  Hill co-efficient at +100 mV: 1.7 ± 0.2
[2]; EC50 for FFA-evoked whole-cell currents at +100 mV, +100 mV
  EC50: 44 ± 11 µM
[2]; EC50 for FFA-evoked whole-cell currents at −100 mV, −100 mV
  EC50: 55 ± 4 µM
[2]; −100 mV
  Hill co-efficient at −100 mV: 2.4 ± 0.1
Murine TRPV1 [3]; FFA from 3.7 to 100 µM
  increase in Fura2 ratio upon application: no significant increase
Murine TRPV1 [3]; [6]
  effect on [Ca2+]i increase elicited by the channel's agonist: inhibited
Murine TRPV3; FFA from 3.7 to 100 µM
  increase in Fluo4 fluorescence upon application: no significant increase
Murine TRPV3; [6]
  effect on [Ca2+]i increase elicited by the channel's agonist: inhibited
Human TRPA1
  EC50: 57 ± 5 µM
Human TRPA1; HEK-A1 cells
  nH (Hill coefficient): 1.6 ± 0.1
Murine TRPM8; 300 µM FFA
  Fluo4 fluorescence change: slow fluorescence increase
Murine TRPM8; FFA from 3.7 to 100 µM
  increase in Fluo4 fluorescence upon application: no significant increase
Murine TRPM8; [6]
  effect on [Ca2+]i increase elicited by the channel's agonist: inhibited
[4]
  concentration-response curve in triple cysteine mutant: right-shifted
Rat TRPA1
  threshold of activation: about 10 µM
Rat TRPA1; +100 mV
  response to FFA and AITC together, % of that evoked by FFA alone: 300 ± 52%
  current stimulated by FFA and CA together, % of that evoked by FFA: 223 ± 25%
  current with FFA at 14°C, % of that evoked by the same concentration at 22°C: 226 ± 86%
  increase of FFA-activated current by raising bath Ca2+ to 10 mM: 240 ± 39%
  decrease of FFA-activated current amplitude in BAPTA-injected oocytes: ~ 44%
  Hill co-efficient at +100 mV: 2.2 ± 0.2
Rat TRPA1; −100 mV
  response to FFA and AITC together, % of that evoked by FFA alone: 350 ± 62%
  current stimulated by FFA and CA together, % of that evoked by FFA: 234 ± 43%
  current with FFA at 14°C, % of that evoked by the same concentration at 22°C: 315 ± 85%
  decrease of FFA-activated current amplitude in BAPTA-injected oocytes: ~ 33%
  increase of FFA-activated current by raising bath Ca2+ to 10 mM: 309 ± 49%
  Hill co-efficient at −100 mV: 2.2 ± 0.1
Rat TRPA1; EC50 for current activation at +100 mV, +100 mV
  EC50: 78 ± 4 µM
Rat TRPA1; EC50 for current activation at −100 mV, −100 mV
  EC50: 147 ± 4 µM
Murine TRPV1 [5]; +100 mV
  suppression of 2APB-activated current: 57%
Murine TRPV1 [5]; −100 mV
  suppression of 2APB-activated current: 75%

From publication PMC2828537 (Pflugers Archiv : European journal of physiology, 2009)
